Measurements reported in ChEMBL document CHEMBL1129653, “Synthesis and quantitative structure-activity relationship of a novel series of small conductance Ca(2+)-activated K+ channel blockers related to dequalinium” (J Med Chem, 1996).

How the values were obtained:
[1] = Equieffective molar ratio of compound to inhibit hyperpolarization in cultured rat sympathetic neurons; format: functional, Sympathetic neuron
How it was run: (§1)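 Rat sympathetic neurons dissociated, plated on laminin-coated dishes and cultured 3–10 days, then perfused with physiological salt solution (mM: NaCl 118, KCl 4.8, CaCl2 2.5). AHP inhibition taken as the peak difference between control and blocker records, as % of control AHP. Dequalinium reference run in each series. EMR is test-compound IC50 divided by dequalinium IC50 from the same experiment; IC50 by Hill fit, ≥3 cells.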

[2] = biological target: T1, Small conductance calcium-activated potassium channel (Rattus norvegicus, UniProt P70604+P70606+P70605); experiment: SKCa-blocking activity by its ability to inhibit after hyperpolarization (AHP) in cultured rat sympathetic neurons; format: functional, cell-based; conditions: sympathetic neuron
How it was run: (§2)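 AHP block was the peak of the digitally subtracted control-minus-drug record, as % of control AHP at the same time point. IC50 came from a Hill equation fit over at least three cells. Test concentrations above 10–30 µM were generally avoided.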

[3] = biological target: T1, Small conductance calcium-activated potassium channel; experiment: SKCa-blocking activity as inhibitino of after hyperpolarization (AHP) in cultured rat sympathetic neurons; No activity at maximal dose used; format: functional, cell-based; conditions: sympathetic neuron
How it was run: as §2, with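 “Cultured rat sympathetic neurons (laminin-coated dishes, 3–10 days) were perfused with physiological salt solution (mM: NaCl 118, KCl 4.8, CaCl2 2.5). AHP block” for “AHP block”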

[4] = Equieffective molar ratio of compound to inhibit hyperpolarization in cultured rat sympathetic neurons; No activity up to this concentration; format: functional, Sympathetic neuron; how it was run: as §1
[5] = biological target: T1, Small conductance calcium-activated potassium channel; experiment: SKCa-blocking activity as inhibition of after hyperpolarization (AHP) in cultured rat sympathetic neurons; Insufficient activity at maximal dose used; format: functional, cell-based; conditions: sympathetic neuron
How it was run: as §2, with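 “Cultured rat sympathetic neurons (laminin-coated dishes, 3–10 days) were perfused with physiological salt solution (mM: NaCl 118, KCl 4.8, CaCl2 2.5). AHP block” for “AHP block”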

[6] = Equieffective molar ratio of compound to inhibit hyperpolarization in cultured rat sympathetic neurons; Insufficient activity up to this concentration to determine; format: functional, Sympathetic neuron; how it was run: as §1

IC50 [2] [µM]	SMILES	Ratio [1]	further results
2.4	Cc1cc(NCCCCCCCCCCCCNc2cc(C)[n+](Cc3ccccc3)c3ccccc23)c2ccccc2[n+]1Cc1ccccc1	4	–
2.7	C[n+]1ccc(NCCCCCCCCNc2cc[n+](C)c3ccccc23)c2ccccc21	3.1	–
2.1	C[n+]1ccc(NCCCCCCCCCCNc2cc[n+](C)c3ccccc23)c2ccccc21	1.9	–
0.4	Cc1cc(NCCCCCCCCCCNc2cc(C)[n+](Cc3ccccc3)c3ccccc23)c2ccccc2[n+]1Cc1ccccc1	0.6	–
1.3	C[n+]1ccc(NCCCCCCCCCCNc2cc[n+](C)c3cc(Cl)ccc23)c2ccc(Cl)cc21	1.5	–
3.8	Cc1cc(NCCCCCCCCCCCCNc2cc(C)nc3ccccc23)c2ccccc2n1	7.1	–
0.75	COc1cc(C[n+]2c(C)cc(NCCCCCCCCCCNc3cc(C)nc4ccccc34)c3ccccc32)cc(OC)c1	1.2	–
4.4	Cc1cc(NCCCCCCCCCCCCNc2cc(C)[n+](Cc3ccccc3)c3ccccc23)c2ccccc2n1	8	–
1.3	Cc1cc(NCCCCCCCCCCNc2cc(C)[n+](Cc3ccccc3)c3ccccc23)c2ccccc2n1	2.4	–
0.7	c1ccc(C[n+]2ccc(NCCCCCCCCCCNc3cc[n+](Cc4ccccc4)c4ccccc34)c3ccccc32)cc1	1	–
1	Cc1cc(N)c2ccccc2[n+]1CCCCCCCCCC[n+]1c(C)cc(N)c2ccccc21.[Cl-].[Cl-] [DEQUALINIUM CHLORIDE]	–	–
2.5	Cc1cc(NCCCCCCCCCCNc2cc(C)nc3ccccc23)c2ccccc2n1 [QUINDECAMINE]	3.6	–

More lines, now with the values behind:

SMILES	IC50 [2] [µM]	Ratio [1]	further results
c1ccc2c(NCCCCCCCCCCNc3ccnc4ccccc34)ccnc2c1	–	3.5	–
c1ccc2c(OCCCCCCCCCCOc3ccnc4ccccc34)ccnc2c1	18	16	–
C[n+]1ccc(CCCCCCCCCCc2cc[n+](C)c3ccccc23)c2ccccc21	40	26	–
C[n+]1ccc(CCCCCCCCCCCCc2cc[n+](C)c3ccccc23)c2ccccc21	3.9	5.9	–
c1ccc2c(CCCCCCCCCCCCc3ccnc4ccccc34)ccnc2c1	–	–	IC50 [3]: > 10 µM; Ratio [4]: >10
C[n+]1ccc(OCCCCCCCCCCOc2cc[n+](C)c3ccccc23)c2ccccc21	6.8	7.2	–
c1ccc2c(SCCCCCCCCCCSc3ccnc4ccccc34)ccnc2c1	–	–	IC50 [5]: > 10 µM; Ratio [6]: >10
Cc1cc(NCCCCCCCCCCNc2cc(C)[n+](CCC(c3ccccc3)c3ccccc3)c3ccccc23)c2ccccc2[n+]1CCC(c1ccccc1)c1ccccc1	4.3	6.2	–
C[n+]1ccc(SCCCCCCCCCCSc2cc[n+](C)c3ccccc23)c2ccccc21	3.7	6.2	–
COc1cc(C[n+]2c(C)cc(NCCCCCCCCCCNc3cc(C)[n+](Cc4cc(OC)cc(OC)c4)c4ccccc34)c3ccccc32)cc(OC)c1	1.7	2.1	–
